The record followed here is ChEMBL document CHEMBL4680371, “Design and Structure-Activity Relationship of a Potent Furin Inhibitor Derived from Influenza Hemagglutinin” (ACS Med Chem Lett, 2021).

Where a SMILES comes first, the peptide text is derived from it. Bridges are numbered along the chain shown (N, C = ends). [ ]: non-standard residue; d: D form. Abu = CC[C@H](N)C(=O)O

Sequence of Furin (P09958 whole entry): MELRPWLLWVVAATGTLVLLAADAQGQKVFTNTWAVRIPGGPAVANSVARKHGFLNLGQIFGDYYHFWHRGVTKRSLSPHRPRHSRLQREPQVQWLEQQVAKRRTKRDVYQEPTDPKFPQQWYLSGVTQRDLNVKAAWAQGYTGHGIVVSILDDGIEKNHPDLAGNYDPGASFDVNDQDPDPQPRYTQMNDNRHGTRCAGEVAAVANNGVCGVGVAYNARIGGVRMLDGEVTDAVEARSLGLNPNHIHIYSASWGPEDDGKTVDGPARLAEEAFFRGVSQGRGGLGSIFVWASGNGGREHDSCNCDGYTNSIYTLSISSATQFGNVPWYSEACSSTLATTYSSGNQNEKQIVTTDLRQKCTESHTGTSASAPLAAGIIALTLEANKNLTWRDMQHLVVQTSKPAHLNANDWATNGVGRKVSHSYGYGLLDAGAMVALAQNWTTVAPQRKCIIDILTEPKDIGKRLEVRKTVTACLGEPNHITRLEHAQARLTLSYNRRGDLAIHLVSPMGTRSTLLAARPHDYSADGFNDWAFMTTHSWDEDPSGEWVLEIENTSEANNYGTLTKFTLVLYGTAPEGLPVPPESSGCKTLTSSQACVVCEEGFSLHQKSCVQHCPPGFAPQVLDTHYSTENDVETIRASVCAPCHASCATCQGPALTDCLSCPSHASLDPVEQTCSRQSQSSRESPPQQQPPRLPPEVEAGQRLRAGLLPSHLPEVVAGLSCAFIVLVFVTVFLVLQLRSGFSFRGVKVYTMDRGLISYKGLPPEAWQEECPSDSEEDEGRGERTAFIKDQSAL

This test addresses Furin (Homo sapiens, UniProt P09958). Briefly: Inhibition of recombinant soluble human furin using pyroGlu-Arg-Thr-Lys-Arg-methyl-coumaryl-7-amide as substrate measured after 1 hr. The method in brief:
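Soluble human recombinant furin was tested in a competitive kinetic assay. Ki is reported as the mean ± SD of at least two independent experiments.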
The Ki is the equilibrium dissociation constant of an inhibitor or competing ligand from its target. `CC[C@H](C)[C@H](NC(=O)[C@H](CCCNC(=N)N)NC(C)=O)C(=O)N[C@@H](CCCNC(=N)N)C(=O)N[C@@H](CCCNC(=N)N)C(=O)N[C@@H](CCCNC(=N)N)C(=O)N[C@@H](CCCCN)C(=O)N[C@@H](CCCCN)C(=O)N[C@@H](CCCNC(=N)N)C(=O)N[C@H](C(N)=O)[C@@H](C)O`: the Ki turned out to be 20 nM.
The same measure for `CC(=O)N[C@@H](CCCNC(=N)N)C(=O)N[C@@H](CCCCN)C(=O)N[C@@H](CCCNC(=N)N)C(=O)N[C@@H](CCCNC(=N)N)C(=O)N[C@@H](CCCNC(=N)N)C(=O)N[C@@H](CCCCN)C(=O)N[C@@H](CCCCN)C(=O)N[C@@H](CCCNC(=N)N)C(=O)N[C@H](C(N)=O)[C@@H](C)O`: 16 nM; for `CC(=O)N[C@@H](CCCNC(=N)N)C(=O)N[C@@H](CC(=O)O)C(=O)N[C@@H](CCCNC(=N)N)C(=O)N[C@@H](CCCNC(=N)N)C(=O)N[C@@H](CCCNC(=N)N)C(=O)N[C@@H](CCCCN)C(=O)N[C@@H](CCCCN)C(=O)N[C@@H](CCCNC(=N)N)C(=O)N[C@H](C(N)=O)[C@@H](C)O`: 33 nM.
In the case of `CC(=O)N[C@@H](CCCNC(=N)N)C(=O)N[C@@H](C)C(=O)N[C@@H](CCCNC(=N)N)C(=O)N[C@H](C(=O)N[C@@H](CCCNC(=N)N)C(=O)N[C@@H](CCCCN)C(=O)N[C@@H](CCCCN)C(=O)N[C@@H](CCCNC(=N)N)C(=O)N[C@H](C(N)=O)[C@@H](C)O)C(C)(C)C` it was 16 nM; in that of `CC(=O)N[C@@H](CCCNC(=N)N)C(=O)N[C@@H](C)C(=O)N[C@@H](CCCNC(=N)N)C(=O)N[C@@H](Cc1c[nH]c2ccccc12)C(=O)N[C@@H](CCCNC(=N)N)C(=O)N[C@@H](CCCCN)C(=O)N[C@@H](CCCCN)C(=O)N[C@@H](CCCNC(=N)N)C(=O)N[C@H](C(N)=O)[C@@H](C)O`, 47 nM; in that of `CC(=O)N[C@@H](CCCNC(=N)N)C(=O)N[C@@H](CC(C)C)C(=O)N[C@@H](CCCNC(=N)N)C(=O)N[C@@H](CCCNC(=N)N)C(=O)N[C@@H](CCCNC(=N)N)C(=O)N[C@@H](CCCCN)C(=O)N[C@@H](CCCCN)C(=O)N[C@@H](CCCNC(=N)N)C(=O)N[C@H](C(N)=O)[C@@H](C)O`, 23 nM.
The same measure for `CC[C@H](NC(C)=O)C(=O)N[C@@H](C)C(=O)N[C@@H](CCCNC(=N)N)C(=O)N[C@H](C(=O)N[C@@H](CCCNC(=N)N)C(=O)N[C@@H](CCCCN)C(=O)N[C@@H](CCCCN)C(=O)N[C@@H](CCCNC(=N)N)C(=O)N[C@H](C(N)=O)[C@@H](C)O)[C@@H](C)CC` (Ac-[Abu]ARIRKKRT-NH2): 6 nM.
Consider `CC(=O)N[C@@H](CCCNC(=N)N)C(=O)N[C@@H](Cc1c[nH]c2ccccc12)C(=O)N[C@@H](CCCNC(=N)N)C(=O)N[C@@H](CCCNC(=N)N)C(=O)N[C@@H](CCCNC(=N)N)C(=O)N[C@@H](CCCCN)C(=O)N[C@@H](CCCCN)C(=O)N[C@@H](CCCNC(=N)N)C(=O)N[C@H](C(N)=O)[C@@H](C)O`, for which the Ki was determined as 29 nM.
In the case of `CC(=O)N[C@@H](CCCNC(=N)N)C(=O)N[C@@H](C)C(=O)N[C@@H](Cc1c[nH]cn1)C(=O)N[C@@H](CCCNC(=N)N)C(=O)N[C@@H](CCCNC(=N)N)C(=O)N[C@@H](CCCCN)C(=O)N[C@@H](CCCCN)C(=O)N[C@@H](CCCNC(=N)N)C(=O)N[C@H](C(N)=O)[C@@H](C)O` it was 25 nM; in that of `CC[C@H](NC(=O)[C@H](CCCNC(=N)N)NC(=O)[C@H](C)NC(=O)[C@H](CCCNC(=N)N)NC(C)=O)C(=O)N[C@@H](CCCNC(=N)N)C(=O)N[C@@H](CCCCN)C(=O)N[C@@H](CCCCN)C(=O)N[C@@H](CCCNC(=N)N)C(=O)N[C@H](C(N)=O)[C@@H](C)O`, 11 nM; in that of `CC(=O)N[C@@H](CCCNC(=N)N)C(=O)N[C@@H](C)C(=O)NCC(=O)N[C@@H](CCCNC(=N)N)C(=O)N[C@@H](CCCNC(=N)N)C(=O)N[C@@H](CCCCN)C(=O)N[C@@H](CCCCN)C(=O)N[C@@H](CCCNC(=N)N)C(=O)N[C@H](C(N)=O)[C@@H](C)O`, 35 nM.
The same measure for `CC(=O)N[C@@H](CCCNC(=N)N)C(=O)N[C@@H](C)C(=O)N[C@@H](CCC(=O)O)C(=O)N[C@@H](CCCNC(=N)N)C(=O)N[C@@H](CCCNC(=N)N)C(=O)N[C@@H](CCCCN)C(=O)N[C@@H](CCCCN)C(=O)N[C@@H](CCCNC(=N)N)C(=O)N[C@H](C(N)=O)[C@@H](C)O`: 140 nM; for `CC(=O)N[C@@H](CCCNC(=N)N)C(=O)N[C@@H](C)C(=O)N[C@@H](CCCNC(=N)N)C(=O)N[C@H]1CCCCNC(=O)[C@H](CCCNC(=N)N)NC(=O)[C@H](CCCCN)NC(=O)[C@H](CCCCN)NC(=O)[C@H](CCCNC(=N)N)NC(=O)[C@H]([C@@H](C)O)NC1=O` (Ac-RARKTRKKR; lactam 4-C): 2500 nM; for `CC(=O)N[C@@H](CCCNC(=N)N)C(=O)N[C@@H](C)C(=O)N[C@@H](CCCCN)C(=O)N[C@@H](CCCNC(=N)N)C(=O)N[C@@H](CCCNC(=N)N)C(=O)N[C@@H](CCCCN)C(=O)N[C@@H](CCCCN)C(=O)N[C@@H](CCCNC(=N)N)C(=O)N[C@H](C(N)=O)[C@@H](C)O`: 15 nM.
In the case of `CC(=O)N[C@@H](CCCNC(=N)N)C(=O)N[C@@H](C)C(=O)N[C@@H](CCCNC(=N)N)C(=O)N[C@@H](CC(=O)O)C(=O)N[C@@H](CCCNC(=N)N)C(=O)N[C@@H](CCCCN)C(=O)N[C@@H](CCCCN)C(=O)N[C@@H](CCCNC(=N)N)C(=O)N[C@H](C(N)=O)[C@@H](C)O`, the Ki was 130 nM.
The same measure for `CC[C@H](NC(=O)[C@H](CCCNC(=N)N)NC(=O)[C@H](C)NC(=O)[C@H](CO)NC(C)=O)C(=O)N[C@@H](CCCNC(=N)N)C(=O)N[C@@H](CCCCN)C(=O)N[C@@H](CCCCN)C(=O)N[C@@H](CCCNC(=N)N)C(=O)N[C@H](C(N)=O)[C@@H](C)O`: 11 nM; for `CC[C@H](C)[C@H](NC(=O)[C@H](CCCNC(=N)N)NC(=O)[C@H](C)NC(=O)[C@@H](NC(C)=O)C(C)C)C(=O)N[C@@H](CCCNC(=N)N)C(=O)N[C@@H](CCCCN)C(=O)N[C@@H](CCCCN)C(=O)N[C@@H](CCCNC(=N)N)C(=O)N[C@H](C(N)=O)[C@@H](C)O` (Ac-VARIRKKRT-NH2): 10 nM.
With `CC(=O)N[C@@H](CCCNC(=N)N)C(=O)N[C@@H](C)C(=O)N[C@@H](CCCNC(=N)N)C(=O)N[C@@H](C)C(=O)N[C@@H](CCCNC(=N)N)C(=O)N[C@@H](CCCCN)C(=O)N[C@@H](CCCCN)C(=O)N[C@@H](CCCNC(=N)N)C(=O)N[C@H](C(N)=O)[C@@H](C)O`, the Ki is 11 nM.
On to `CC(=O)N[C@H](C(=O)N[C@@H](C)C(=O)N[C@@H](CCCNC(=N)N)C(=O)N[C@@H](CCCNC(=N)N)C(=O)N[C@@H](CCCNC(=N)N)C(=O)N[C@@H](CCCCN)C(=O)N[C@@H](CCCCN)C(=O)N[C@@H](CCCNC(=N)N)C(=O)N[C@H](C(N)=O)[C@@H](C)O)[C@@H](C)O`, for which the Ki is 10 nM.
On to `CC(=O)N[C@@H](CCCNC(=N)N)C(=O)N[C@@H](C)C(=O)N[C@@H](CCCNC(=N)N)C(=O)NC1(C(=O)N[C@@H](CCCNC(=N)N)C(=O)N[C@@H](CCCCN)C(=O)N[C@@H](CCCCN)C(=O)N[C@@H](CCCNC(=N)N)C(=O)N[C@H](C(N)=O)[C@@H](C)O)CCCC1`, for which the Ki came to 50 nM.
The same measure for `CC[C@H](C)[C@H](NC(=O)[C@H](CCCNC(=N)N)NC(=O)[C@H](C)NC(=O)[C@H](CCC(=O)O)NC(C)=O)C(=O)N[C@@H](CCCNC(=N)N)C(=O)N[C@@H](CCCCN)C(=O)N[C@@H](CCCCN)C(=O)N[C@@H](CCCNC(=N)N)C(=O)N[C@H](C(N)=O)[C@@H](C)O` (Ac-EARIRKKRT-NH2): 12 nM.
Turning to `CC(=O)N[C@@H](C)C(=O)N[C@H](C(=O)N[C@@H](CCCNC(=N)N)C(=O)N[C@@H](CCCNC(=N)N)C(=O)N[C@@H](CCCNC(=N)N)C(=O)N[C@@H](CCCCN)C(=O)N[C@@H](CCCCN)C(=O)N[C@@H](CCCNC(=N)N)C(=O)N[C@H](C(N)=O)[C@@H](C)O)C(C)C` (Ac-AVRRRKKRT-NH2), the Ki was 10 nM.
`CC(=O)N[C@@H](CCCNC(=N)N)C(=O)N[C@@H](C)C(=O)N[C@@H](C)C(=O)N[C@@H](CCCNC(=N)N)C(=O)N[C@@H](CCCNC(=N)N)C(=O)N[C@@H](CCCCN)C(=O)N[C@@H](CCCCN)C(=O)N[C@@H](CCCNC(=N)N)C(=O)N[C@H](C(N)=O)[C@@H](C)O`: the Ki came to 23 nM.
In the case of `CC(=O)N[C@@H](CCCNC(=N)N)C(=O)N[C@@H](CCCNC(=N)N)C(=O)N[C@@H](CCCNC(=N)N)C(=O)N[C@@H](CCCNC(=N)N)C(=O)N[C@@H](CCCNC(=N)N)C(=O)N[C@@H](CCCCN)C(=O)N[C@@H](CCCCN)C(=O)N[C@@H](CCCNC(=N)N)C(=O)N[C@H](C(N)=O)[C@@H](C)O` it was 23 nM; in that of `CC(=O)N[C@@H](CO)C(=O)N[C@@H](C)C(=O)N[C@@H](CCCNC(=N)N)C(=O)N[C@@H](CCCNC(=N)N)C(=O)N[C@@H](CCCNC(=N)N)C(=O)N[C@@H](CCCCN)C(=O)N[C@@H](CCCCN)C(=O)N[C@@H](CCCNC(=N)N)C(=O)N[C@H](C(N)=O)[C@@H](C)O`, 11 nM; in that of `CC(=O)N[C@@H](CCCNC(=N)N)C(=O)N[C@@H](C)C(=O)N[C@@H](CC(C)C)C(=O)N[C@@H](CCCNC(=N)N)C(=O)N[C@@H](CCCNC(=N)N)C(=O)N[C@@H](CCCCN)C(=O)N[C@@H](CCCCN)C(=O)N[C@@H](CCCNC(=N)N)C(=O)N[C@H](C(N)=O)[C@@H](C)O`, 14 nM.
In the case of `CC(=O)N[C@@H](CCCNC(=N)N)C(=O)N[C@@H](C)C(=O)N[C@@H](CC(N)=O)C(=O)N[C@@H](CCCNC(=N)N)C(=O)N[C@@H](CCCNC(=N)N)C(=O)N[C@@H](CCCCN)C(=O)N[C@@H](CCCCN)C(=O)N[C@@H](CCCNC(=N)N)C(=O)N[C@H](C(N)=O)[C@@H](C)O` it was 27 nM; in that of `CC(=O)N[C@@H](CCCNC(=N)N)C(=O)N[C@H](C(=O)N[C@@H](CCCNC(=N)N)C(=O)N[C@@H](CCCNC(=N)N)C(=O)N[C@@H](CCCNC(=N)N)C(=O)N[C@@H](CCCCN)C(=O)N[C@@H](CCCCN)C(=O)N[C@@H](CCCNC(=N)N)C(=O)N[C@H](C(N)=O)[C@@H](C)O)C(C)C`, 16 nM; in that of `CC[C@H](C)[C@H](NC(C)=O)C(=O)N[C@@H](C)C(=O)N[C@@H](CCCNC(=N)N)C(=O)N[C@@H](CCCNC(=N)N)C(=O)N[C@@H](CCCNC(=N)N)C(=O)N[C@@H](CCCCN)C(=O)N[C@@H](CCCCN)C(=O)N[C@@H](CCCNC(=N)N)C(=O)N[C@H](C(N)=O)[C@@H](C)O`, 11 nM.
